In ChEMBL document CHEMBL1142735, “Discovery of a new series of centrally active tricyclic isoxazoles combining serotonin (5-HT) reuptake inhibition with alpha2-adrenoceptor blocking activity” (J Med Chem, 2005):

Key:
D(2) dopamine receptor = D(2) dopamine receptor (Homo sapiens, UniProt P14416); experiment: Inhibition of [3H]spiperone binding to Dopamine receptor D2
In short: (§1)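 Radioligand competition binding on membranes from cell lines carrying the human target, incubated with the labelled ligand under optimized conditions. Separation by filtration, except α1A and D3, which used scintillation proximity assay.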

Rattus norvegicus [1] = experiment: Effective dose for PCA-induced 5-HT depletion was determined by subcutaneous administration; type: functional; conditions: sc
In short: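 Male Wiga Wistar rats (200 g, n=6 per condition) dosed sc or po (10 mL/kg). At 4 h, frontal cortex removed and extracted with perchloric acid/metabisulfite; 5-HT measured by HPLC-electrochemical detection against a standard curve with dihydroxybenzylamine internal standard. Effect scaled between pCA+vehicle and vehicle+vehicle controls; ED50 from sigmoidal fit.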

[2] = molecular target: 5-hydroxytryptamine receptor 7 (Homo sapiens, UniProt P34969); experiment: Inhibition of [3H]5-HT binding to 5-hydroxytryptamine 7 receptor; in short: as §1
[3] = molecular target: T1, 5-hydroxytryptamine receptor 2C (Homo sapiens, UniProt P28335); experiment: Inhibition of [3H]- mesulergine binding to 5-hydroxytryptamine 2C receptor; in short: as §1
T1 sequence (P28335 whole entry): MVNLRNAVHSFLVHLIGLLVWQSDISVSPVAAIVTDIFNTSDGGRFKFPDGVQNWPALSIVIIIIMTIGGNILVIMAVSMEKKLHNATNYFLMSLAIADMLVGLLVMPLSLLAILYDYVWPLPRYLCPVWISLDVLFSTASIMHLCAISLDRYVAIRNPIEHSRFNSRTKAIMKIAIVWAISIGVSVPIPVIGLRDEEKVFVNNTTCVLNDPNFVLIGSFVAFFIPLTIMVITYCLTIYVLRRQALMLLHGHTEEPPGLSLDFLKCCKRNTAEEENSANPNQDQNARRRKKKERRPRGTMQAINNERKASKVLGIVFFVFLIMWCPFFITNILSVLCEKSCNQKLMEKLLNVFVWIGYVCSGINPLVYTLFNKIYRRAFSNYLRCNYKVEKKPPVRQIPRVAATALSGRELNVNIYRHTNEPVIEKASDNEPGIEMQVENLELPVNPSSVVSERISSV

[4] = molecular target: Norepinephrine transporter (Rattus norvegicus, UniProt Q9WTR4); experiment: Inhibition of [3H]-nisoxetine binding to Norepinephrine transporter from rat cortex
In short: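 Radioligand competition on rat cortex membranes, incubated under optimized conditions. Stopped by rapid filtration. Ki by Cheng-Prusoff.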

Rattus norvegicus [5] = experiment: Effective dose for antagonism ofpCA-Induced excitation was determined by oral administration; type: functional
In short: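 Oral pretreatment of overnight-fasted male Wistar rats (200-250 g), then medetomidine 0.10 mg/kg iv (reversal means no loss of righting) or pCA 5 mg/kg sc (excitation scored 0-3 over 15 min from 45 min after pCA; inhibition means score <2). Doses taken from a geometric series.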

[6] = molecular target: T2, 5-hydroxytryptamine receptor 1A (Homo sapiens, UniProt P08908); experiment: Inhibition of [3H]8-OH-DPAT binding to 5-hydroxytryptamine 1A receptor; in short: as §1
T2 sequence (P08908 whole entry): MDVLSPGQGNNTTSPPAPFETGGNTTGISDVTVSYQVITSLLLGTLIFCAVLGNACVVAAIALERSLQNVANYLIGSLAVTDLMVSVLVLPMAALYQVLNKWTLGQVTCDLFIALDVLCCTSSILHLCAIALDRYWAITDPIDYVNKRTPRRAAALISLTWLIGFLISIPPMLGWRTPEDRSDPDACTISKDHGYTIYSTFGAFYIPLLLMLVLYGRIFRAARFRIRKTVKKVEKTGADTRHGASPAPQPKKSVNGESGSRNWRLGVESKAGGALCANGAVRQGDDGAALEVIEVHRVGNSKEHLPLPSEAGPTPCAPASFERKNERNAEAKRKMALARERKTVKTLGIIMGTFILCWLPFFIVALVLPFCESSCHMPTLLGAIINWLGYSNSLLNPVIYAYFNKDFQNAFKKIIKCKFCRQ

[7] = molecular target: 5-hydroxytryptamine receptor 2A (Homo sapiens, UniProt P28223); experiment: Inhibition of [125I]- R91150 binding to 5-hydroxytryptamine 2A receptor; in short: as §1
5-hydroxytryptamine receptor 2A, sequence (P28223 whole entry): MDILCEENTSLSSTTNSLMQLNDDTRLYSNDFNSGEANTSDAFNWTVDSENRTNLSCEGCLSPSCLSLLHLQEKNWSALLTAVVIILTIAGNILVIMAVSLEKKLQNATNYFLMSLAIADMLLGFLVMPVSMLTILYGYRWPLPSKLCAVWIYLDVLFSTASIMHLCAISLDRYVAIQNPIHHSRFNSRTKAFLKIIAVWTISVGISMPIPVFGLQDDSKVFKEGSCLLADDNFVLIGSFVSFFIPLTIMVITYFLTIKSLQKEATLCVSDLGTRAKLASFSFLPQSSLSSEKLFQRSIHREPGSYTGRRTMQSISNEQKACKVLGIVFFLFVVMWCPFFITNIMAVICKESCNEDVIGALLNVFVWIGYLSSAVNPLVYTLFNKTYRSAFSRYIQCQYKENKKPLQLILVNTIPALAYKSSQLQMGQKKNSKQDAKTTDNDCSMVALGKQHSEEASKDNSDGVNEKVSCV

5-hydroxytryptamine receptor 7, sequence (P34969 whole entry): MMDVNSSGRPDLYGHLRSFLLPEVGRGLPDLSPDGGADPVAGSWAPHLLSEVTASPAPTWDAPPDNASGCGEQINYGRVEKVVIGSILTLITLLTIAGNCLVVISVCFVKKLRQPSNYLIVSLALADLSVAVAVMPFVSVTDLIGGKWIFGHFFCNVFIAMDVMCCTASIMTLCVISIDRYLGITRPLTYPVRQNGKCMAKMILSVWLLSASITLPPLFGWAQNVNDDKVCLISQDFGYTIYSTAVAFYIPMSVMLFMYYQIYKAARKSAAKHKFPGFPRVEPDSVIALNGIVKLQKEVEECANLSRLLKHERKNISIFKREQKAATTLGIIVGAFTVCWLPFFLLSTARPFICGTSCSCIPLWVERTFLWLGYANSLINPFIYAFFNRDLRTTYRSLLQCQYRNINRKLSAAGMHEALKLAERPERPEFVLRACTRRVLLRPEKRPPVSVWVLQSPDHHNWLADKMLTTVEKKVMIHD
D(2) dopamine receptor, sequence (P14416 whole entry): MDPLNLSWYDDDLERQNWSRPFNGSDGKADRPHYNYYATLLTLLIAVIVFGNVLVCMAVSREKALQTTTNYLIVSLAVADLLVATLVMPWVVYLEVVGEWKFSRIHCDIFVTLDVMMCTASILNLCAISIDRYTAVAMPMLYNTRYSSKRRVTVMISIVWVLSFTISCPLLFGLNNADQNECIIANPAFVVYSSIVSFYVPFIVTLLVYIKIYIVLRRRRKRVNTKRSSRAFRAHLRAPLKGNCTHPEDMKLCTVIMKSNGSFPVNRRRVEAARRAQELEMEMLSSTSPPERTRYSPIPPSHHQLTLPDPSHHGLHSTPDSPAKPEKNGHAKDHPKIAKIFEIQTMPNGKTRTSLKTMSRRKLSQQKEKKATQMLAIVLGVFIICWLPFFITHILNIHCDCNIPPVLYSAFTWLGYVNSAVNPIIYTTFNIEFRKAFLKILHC
Norepinephrine transporter, sequence (Q9WTR4 whole entry): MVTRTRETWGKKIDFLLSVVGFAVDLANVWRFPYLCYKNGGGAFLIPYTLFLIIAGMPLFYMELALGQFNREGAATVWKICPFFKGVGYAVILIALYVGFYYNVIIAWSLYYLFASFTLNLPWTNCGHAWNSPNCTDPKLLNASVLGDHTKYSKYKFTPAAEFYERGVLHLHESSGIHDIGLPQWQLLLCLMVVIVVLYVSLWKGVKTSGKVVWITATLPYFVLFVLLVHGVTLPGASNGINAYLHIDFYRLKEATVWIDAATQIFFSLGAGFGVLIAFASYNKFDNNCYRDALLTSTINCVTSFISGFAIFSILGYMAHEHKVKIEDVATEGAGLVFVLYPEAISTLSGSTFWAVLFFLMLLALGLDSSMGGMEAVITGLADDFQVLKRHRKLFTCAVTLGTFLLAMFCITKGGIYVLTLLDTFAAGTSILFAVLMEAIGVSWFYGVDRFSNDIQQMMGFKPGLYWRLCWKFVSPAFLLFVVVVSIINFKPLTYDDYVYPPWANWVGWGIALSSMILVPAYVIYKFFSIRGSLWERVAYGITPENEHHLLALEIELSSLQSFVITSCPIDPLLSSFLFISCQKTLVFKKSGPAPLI

SMILES | Ki (D(2) dopamine receptor) [µM] | ED50 (Rattus norvegicus [1]) [mg/kg] | Ki [2] [µM] | Ki [3] [µM] | Ki [4] [µM] | ED50 (Rattus norvegicus [5]) [mg/kg] | Ki [6] [µM] | Ki [7] [µM]
COc1cc2c(cc1OC)C1=NO[C@@H](CN3CCN(C/C=C/c4ccccc4)CC3)[C@@H]1CO2 | 0.959 | 0.17 | > 1 | > 1 | 0.132 | 5 | > 1 | > 1
COc1cc2c(cc1OC)C1=NO[C@@H](CN3CCN(C/C(C)=C/c4ccccc4)CC3)[C@@H]1CO2 | 0.23 | 0.33 | > 1 | > 1 | 0.177 |  | 0.475 | > 1
COc1cc2c(cc1OC)C1=NO[C@@H](CN3CCN(Cc4ccc5ccccc5c4)CC3)[C@@H]1CO2 | > 1 | 0.25 | > 1 | > 1 | 0.033 | 5 | > 1 | > 1
COc1cc2c(cc1OC)C1=NO[C@@H](CN3CCN(C/C=C(\C)c4ccccc4)CC3)[C@@H]1CO2 | > 1 | 0.24 | > 1 | > 1 | 0.22 | ≥ 2.5 | > 1 | > 1
